Legend:
[1] = Selectivity index, ratio of CC50 for human HepG2.2.15 cells to IC50 for HBV infected in human HepG2.2.15 cells assessed as inhibition of viral DNA replication; assay type: functional
In short: (§1)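 Selectivity index was calculated as CC50 (HepG 2.2.15 cytotoxicity) divided by IC50 for the given marker (HBV DNA replication, HBeAg or HBsAg), all measured in HepG 2.2.15 cells.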

Hepatitis B virus [2] = assay: Antiviral activity against HBV infected in human HepG2.2.15 cells assessed as inhibition of viral DNA replication; assay type: functional, organism-based; settings: HepG2 2.2.15
In short: (§2)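 Assayed in HBV-producing HepG 2.2.15 cells, with tenofovir as positive control. HBsAg, HBeAg and HBV DNA replication were each measured, and IC50 was taken as the compound concentration giving 50% inhibition of the given marker.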

[3] = Selectivity index, ratio of CC50 for human HepG2.2.15 cells to IC50 for HBV infected in human HepG2.2.15 cells assessed as inhibition of viral e antigen production; assay type: functional; in short: as §1
Hepatitis B virus [4] = assay: Antiviral activity against HBV infected in human HepG2.2.15 cells assessed as inhibition of viral e antigen production; assay type: functional, organism-based; settings: HepG2 2.2.15; in short: as §2
[5] = Selectivity index, ratio of CC50 for human HepG2.2.15 cells to IC50 for HBV infected in human HepG2.2.15 cells assessed as inhibition of viral surface antigen production; assay type: functional; in short: as §1
Hepatitis B virus [6] = assay: Antiviral activity against HBV infected in human HepG2.2.15 cells assessed as inhibition of viral surface antigen production; assay type: functional, organism-based; settings: HepG2 2.2.15; in short: as §2
[7] = Cytotoxicity against human HepG2.2.15 cells; assay type: cell-based, HepG2 2.2.15
In short: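 Cytotoxicity was tested in HepG 2.2.15 cells alongside the anti-HBV assay. CC50 was taken as the compound concentration required to destroy 50% of the cells.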

Compound | Ratio CC50/IC50 [1] | IC50 (Hepatitis B virus [2]) [µM] | Ratio CC50/IC50 [3] | IC50 (Hepatitis B virus [4]) [µM] | Ratio CC50/IC50 [5] | IC50 (Hepatitis B virus [6]) [µM] | CC50 [7] [µM]
CC(=O)O[C@@H]1[C@@H](O)C[C@@H]2C(=CC[C@@H]3[C@@]2(C)C(=O)C[C@]2(C)[C@@H]([C@@](C)(O)C(=O)CCC(C)(C)OC(C)=O)[C@H](O)C[C@@]32C)C1(C)C | 89.7 | 2.8 | <1 | > 254 | 1.3 | 190 | 254
CC(=O)OC(C)(C)CCC(=O)[C@](C)(O)[C@H]1[C@H](O)C[C@@]2(C)[C@@H]3CC=C4[C@@H](C[C@H](O)[C@@H](O)C4(C)C)[C@]3(C)C(=O)C[C@]12C [HEMSLECIN A] | 5.8 | 11.4 | <1 | > 66.2 | <1 | > 66.2 | 66.2
